Measurements from ChEMBL document CHEMBL4261538, “Synthesis and molecular docking studies of xanthone attached amino acids as potential antimicrobial and anti-inflammatory agents” (Medchemcomm, 2017).
In brackets after ≈: the same amount, converted by molar mass.

What was measured:
[1] = system: Fusarium oxysporum; assay: Antifungal activity against Fusarium oxysporum at 100 ug/ml incubated for 48 hrs by agar well diffusion method; type: functional; conditions: read-out: DIZ
Method in brief: (§1)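 Compounds dissolved in DMSO at 5 mg mL⁻¹ and 5–20 µL added to 6 mm wells, giving 25, 50, 75, 100 µg per well. Bavistin was the positive control and DMSO the negative control. Plates incubated at 28 °C for 48 h, then inhibition zone diameter (mm) measured. Values are means of three determinations.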

[2] = system: Candida albicans; assay: Antifungal activity against Candida albicans at 25 ug/ml incubated for 48 hrs by agar well diffusion method; type: functional; conditions: read-out: DIZ; method in brief: as §1
[3] = system: Candida albicans; assay: Antifungal activity against Candida albicans at 75 ug/ml incubated for 48 hrs by agar well diffusion method; type: functional; conditions: read-out: DIZ; method in brief: as §1
[4] = system: Staphylococcus aureus; assay: Antibacterial activity against Staphylococcus aureus at 75 ug/ml incubated for 24 hrs by agar well diffusion method; type: functional; conditions: read-out: DIZ
Method in brief: (§2)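 Bacteria grown in nutrient broth at 37 °C for 24 h, then subcultured at room temperature. Compounds dissolved in DMSO at 5 mg mL⁻¹ and 5–20 µL added to 6 mm wells, giving 25, 50, 75, 100 µg per well. Gentamicin was the positive control and DMSO the negative control. Plates held at 37 °C for 24 h, then inhibition zone diameter (mm) measured. Values are means of three determinations.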

[5] = system: Staphylococcus aureus; assay: Antibacterial activity against Staphylococcus aureus at 50 ug/ml incubated for 24 hrs by agar well diffusion method; type: functional; conditions: read-out: DIZ; method in brief: as §2
[6] = system: Escherichia coli; assay: Antibacterial activity against Escherichia coli at 75 ug/ml incubated for 24 hrs by agar well diffusion method; type: functional; conditions: read-out: DIZ; method in brief: as §2
[7] = system: Bacillus subtilis; assay: Antibacterial activity against Bacillus subtilis at 75 ug/ml incubated for 24 hrs by agar well diffusion method; type: functional; conditions: read-out: DIZ; method in brief: as §2
[8] = system: Escherichia coli; assay: Antibacterial activity against Escherichia coli at 25 ug/ml incubated for 24 hrs by agar well diffusion method; type: functional; conditions: read-out: DIZ; method in brief: as §2
[9] = system: Klebsiella pneumoniae; assay: Antibacterial activity against Klebsiella pneumoniae at 100 ug/ml incubated for 24 hrs by agar well diffusion method; type: functional; conditions: read-out: DIZ; method in brief: as §2
[10] = system: Klebsiella pneumoniae; assay: Antibacterial activity against Klebsiella pneumoniae at 25 ug/ml incubated for 24 hrs by agar well diffusion method; type: functional; conditions: read-out: DIZ; method in brief: as §2
[11] = system: Candida albicans; assay: Antifungal activity against Candida albicans at 100 ug/ml incubated for 48 hrs by agar well diffusion method; type: functional; conditions: read-out: DIZ; method in brief: as §1
[12] = system: Staphylococcus aureus; assay: Antibacterial activity against Staphylococcus aureus at 100 ug/ml incubated for 24 hrs by agar well diffusion method; type: functional; conditions: read-out: DIZ; method in brief: as §2
[13] = system: Aspergillus niger; assay: Antifungal activity against Aspergillus niger at 100 ug/ml incubated for 48 hrs by agar well diffusion method; type: functional; conditions: read-out: DIZ; method in brief: as §1
[14] = system: Fusarium oxysporum; assay: Antifungal activity against Fusarium oxysporum at 75 ug/ml incubated for 48 hrs by agar well diffusion method; type: functional; conditions: read-out: DIZ; method in brief: as §1
[15] = system: Aspergillus niger; assay: Antifungal activity against Aspergillus niger at 25 ug/ml incubated for 48 hrs by agar well diffusion method; type: functional; conditions: read-out: DIZ; method in brief: as §1
[16] = system: Erythrocyte; assay: Anti-inflammatory activity in human RBC assessed as inhibition of hypotonic solution-induced hemolysis after 10 mins by spectrophotometric method; type: functional, cell-based
Method in brief: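 Human blood (heparinized) washed with 0.9% saline, packed cells made into a 40% v/v stock in isotonic phosphate buffer (154 mM NaCl, 10 mM sodium phosphate, pH 7.4). Stock RBC mixed with hypotonic buffer (50 mM NaCl, 10 mM phosphate, pH 7.4) plus sample at 20–100 µg mL⁻¹.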

[17] = system: Candida albicans; assay: Antifungal activity against Candida albicans at 50 ug/ml incubated for 48 hrs by agar well diffusion method; type: functional; conditions: read-out: DIZ; method in brief: as §1
[18] = system: Aspergillus niger; assay: Antifungal activity against Aspergillus niger at 50 ug/ml incubated for 48 hrs by agar well diffusion method; type: functional; conditions: read-out: DIZ; method in brief: as §1
[19] = system: Klebsiella pneumoniae; assay: Antibacterial activity against Klebsiella pneumoniae at 50 ug/ml incubated for 24 hrs by agar well diffusion method; type: functional; conditions: read-out: DIZ; method in brief: as §2
[20] = system: Escherichia coli; assay: Antibacterial activity against Escherichia coli at 100 ug/ml incubated for 24 hrs by agar well diffusion method; type: functional; conditions: read-out: DIZ; method in brief: as §2
[21] = system: Bacillus subtilis; assay: Antibacterial activity against Bacillus subtilis at 25 ug/ml incubated for 24 hrs by agar well diffusion method; type: functional; conditions: read-out: DIZ; method in brief: as §2
[22] = system: Fusarium oxysporum; assay: Antifungal activity against Fusarium oxysporum at 25 ug/ml incubated for 48 hrs by agar well diffusion method; type: functional; conditions: read-out: DIZ; method in brief: as §1
[23] = system: Aspergillus niger; assay: Antifungal activity against Aspergillus niger at 75 ug/ml incubated for 48 hrs by agar well diffusion method; type: functional; conditions: read-out: DIZ; method in brief: as §1
[24] = system: Klebsiella pneumoniae; assay: Antibacterial activity against Klebsiella pneumoniae at 75 ug/ml incubated for 24 hrs by agar well diffusion method; type: functional; conditions: read-out: DIZ; method in brief: as §2
[25] = system: Bacillus subtilis; assay: Antibacterial activity against Bacillus subtilis at 50 ug/ml incubated for 24 hrs by agar well diffusion method; type: functional; conditions: read-out: DIZ; method in brief: as §2
[26] = system: Bacillus subtilis; assay: Antibacterial activity against Bacillus subtilis at 100 ug/ml incubated for 24 hrs by agar well diffusion method; type: functional; conditions: read-out: DIZ; method in brief: as §2
[27] = system: Escherichia coli; assay: Antibacterial activity against Escherichia coli at 50 ug/ml incubated for 24 hrs by agar well diffusion method; type: functional; conditions: read-out: DIZ; method in brief: as §2
[28] = system: Staphylococcus aureus; assay: Antibacterial activity against Staphylococcus aureus at 25 ug/ml incubated for 24 hrs by agar well diffusion method; type: functional; conditions: read-out: DIZ; method in brief: as §2
[29] = system: Fusarium oxysporum; assay: Antifungal activity against Fusarium oxysporum at 50 ug/ml incubated for 48 hrs by agar well diffusion method; type: functional; conditions: read-out: DIZ; method in brief: as §1

Compound | zone of inhibition at 100 µg/mL [1] [mm] | zone of inhibition at 25 µg/mL [2] [mm] | zone of inhibition at 75 µg/mL [3] [mm] | zone of inhibition at 75 µg/mL [4] [mm] | zone of inhibition at 50 µg/mL [5] [mm] | zone of inhibition at 75 µg/mL [6] [mm] | zone of inhibition at 75 µg/mL [7] [mm] | zone of inhibition at 25 µg/mL [8] [mm] | zone of inhibition at 100 µg/mL [9] [mm] | zone of inhibition at 25 µg/mL [10] [mm] | zone of inhibition at 100 µg/mL [11] [mm] | zone of inhibition at 100 µg/mL [12] [mm] | zone of inhibition at 100 µg/mL [13] [mm] | zone of inhibition at 75 µg/mL [14] [mm] | zone of inhibition at 25 µg/mL [15] [mm] | IC50 [16] [mg/L] | zone of inhibition at 50 µg/mL [17] [mm] | zone of inhibition at 50 µg/mL [18] [mm] | zone of inhibition at 50 µg/mL [19] [mm] | zone of inhibition at 100 µg/mL [20] [mm] | further results
Cl.NCC(=O)Oc1ccc2c(=O)c3ccccc3oc2c1 | 17 | 9 | 16 | 19 | 15 | 21 | 21 | 12 | 30 | 17 | 20 | 23 | 17 | 14 | 7 | 70 | 11 | 10 | 22 | 24 | zone of inhibition at 25 µg/mL [21]: 10 mm; zone of inhibition at 25 µg/mL [22]: 7 mm; zone of inhibition at 75 µg/mL [23]: 14 mm; zone of inhibition at 75 µg/mL [24]: 27 mm; zone of inhibition at 50 µg/mL [25]: 15 mm; zone of inhibition at 100 µg/mL [26]: 26 mm; zone of inhibition at 50 µg/mL [27]: 17 mm; zone of inhibition at 25 µg/mL [28]: 10 mm; zone of inhibition at 50 µg/mL [29]: 10 mm
CC(C)(C)OC(=O)NCC(=O)Oc1ccc2c(=O)c3ccccc3oc2c1 | 15 | 7 | 14 | 16 | 12 | 16 | 16 | 7 | 23 | 16 | 16 | 22 | 15 | 13 | 5 | 66 (≈ 179 µM) | 10 | 9 | 12 | 21 | zone of inhibition at 25 µg/mL [21]: 6 mm; zone of inhibition at 25 µg/mL [22]: 4 mm; zone of inhibition at 75 µg/mL [23]: 12 mm; zone of inhibition at 75 µg/mL [24]: 17 mm; zone of inhibition at 50 µg/mL [25]: 12 mm; zone of inhibition at 100 µg/mL [26]: 20 mm; zone of inhibition at 50 µg/mL [27]: 3 mm; zone of inhibition at 25 µg/mL [28]: 7 mm; zone of inhibition at 50 µg/mL [29]: 9 mm
C[C@H](NC(=O)OC(C)(C)C)C(=O)Oc1ccc2c(=O)c3ccccc3oc2c1 | 18 | 7 | 15 | 14 | 10 | 20 | 19 | 17 | 22 | 6 | 17 | 19 | 18 | 14 | 8 | 70 (≈ 183 µM) | 12 | 12 | 13 | 23 | zone of inhibition at 25 µg/mL [21]: 8 mm; zone of inhibition at 25 µg/mL [22]: 6 mm; zone of inhibition at 75 µg/mL [23]: 15 mm; zone of inhibition at 75 µg/mL [24]: 19 mm; zone of inhibition at 50 µg/mL [25]: 14 mm; zone of inhibition at 100 µg/mL [26]: 22 mm; zone of inhibition at 50 µg/mL [27]: 14 mm; zone of inhibition at 25 µg/mL [28]: 6 mm; zone of inhibition at 50 µg/mL [29]: 10 mm
CC(C)[C@H](NC(=O)OC(C)(C)C)C(=O)Oc1ccc2c(=O)c3ccccc3oc2c1 | 23 | 10 | 15 | 17 | 13 | 18 | 19 | 8 | 24 | 5 | 21 | 22 | 20 | 20 | 7 | 76 (≈ 185 µM) | 13 | 13 | 11 | 20 | zone of inhibition at 25 µg/mL [21]: 7 mm; zone of inhibition at 25 µg/mL [22]: 9 mm; zone of inhibition at 75 µg/mL [23]: 16 mm; zone of inhibition at 75 µg/mL [24]: 19 mm; zone of inhibition at 50 µg/mL [25]: 13 mm; zone of inhibition at 100 µg/mL [26]: 22 mm; zone of inhibition at 50 µg/mL [27]: 13 mm; zone of inhibition at 25 µg/mL [28]: 10 mm; zone of inhibition at 50 µg/mL [29]: 14 mm
C[C@H](N)C(=O)Oc1ccc2c(=O)c3ccccc3oc2c1.Cl | 18 | 7 | 15 | 19 | 13 | 22 | 19 | 15 | 28 | 8 | 17 | 22 | 18 | 16 | 8 | 78 | 12 | 12 | 16 | 26 | zone of inhibition at 25 µg/mL [21]: 11 mm; zone of inhibition at 25 µg/mL [22]: 6 mm; zone of inhibition at 75 µg/mL [23]: 15 mm; zone of inhibition at 75 µg/mL [24]: 23 mm; zone of inhibition at 50 µg/mL [25]: 16 mm; zone of inhibition at 100 µg/mL [26]: 23 mm; zone of inhibition at 50 µg/mL [27]: 19 mm; zone of inhibition at 25 µg/mL [28]: 9 mm; zone of inhibition at 50 µg/mL [29]: 10 mm
